Measured values as given in ChEMBL document CHEMBL1165943, “Design and synthesis of new anticancer pyrimidines with multiple-kinase inhibitory effect” (Bioorg Med Chem, 2010).
pIC50: −log10 of the molar value.

What was measured:
UACC-257 = test: Cytotoxicity against human UACC257 cells assessed as cell growth at 0.001 uM after 48 hrs by sulforhodamine B assay; type: functional; settings: UACC-257, 48 h, read-out: Activity
MDA-MB-435 [1] = test: Cytotoxicity against human MDA-MB-435 cells assessed as cell growth at 0.01 uM after 48 hrs by sulforhodamine B assay; type: functional; settings: MDA-MB-435, 48 h, read-out: Activity
SK-MEL-2 = test: Cytotoxicity against human SK-MEL-2 cells assessed as cell growth at 0.01 uM after 48 hrs by sulforhodamine B assay; type: functional; settings: SK-MEL-2, 48 h, read-out: Activity
HL-60(TB) [2] = test: Growth inhibition of human HL-60(TB) cells after 48 hrs by sulforhodamine B assay; type: functional, cell-based; settings: HL-60, 48 h; for CC50: read-out: LC50 (the source's name)
Summary of the method: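 HL-60(TB) suspension cells in RPMI 1640 with 5% FBS receive five 10-fold or ½log drug dilutions from DMSO stock for 48 h at 37 °C, 5% CO2. Settled cells are TCA-fixed, SRB-stained and read at 515 nm against a time-zero plate. […] is solved from [(Ti−Tz)/(C−Tz)]×100 = 50.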

A549 = test: Cytotoxicity against human A549 cells assessed as cell growth at 100 nM after 48 hrs by sulforhodamine B assay; type: functional; settings: A549, 48 h, read-out: Activity
Summary of the method: (§1)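 Cells grown in RPMI 1640 with 5% FBS and 2 mM L-glutamine, seeded at 5,000–40,000 cells/well by doubling time. Time-zero plates TCA-fixed after 24 h. Five concentrations (10-fold or half-log dilutions from DMSO stock) added; 48 h at 37 °C, 5% CO2. Cold TCA fixation (final 10%, 60 min, 4 °C), 0.4% SRB stain, dye solubilized in 10 mM trizma base, A515.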

ACHN [3] = test: Cytotoxicity against human ACHN cells assessed as cell growth at 0.001 uM after 48 hrs by sulforhodamine B assay; type: functional; settings: read-out: Activity; summary of the method: as §1
DU-145 [4] = test: Cytotoxicity against human DU145 cells assessed as cell growth at 0.001 uM after 48 hrs by sulforhodamine B assay; type: functional; settings: DU-145, 48 h, read-out: Activity
UO-31 = test: Growth inhibition of human UO31 cells after 48 hrs by sulforhodamine B assay; type: functional, cell-based; settings: UO-31, 48 h; for CC50: read-out: LC50 (the source's name)
Summary of the method: (§2)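 Cells grown in RPMI 1640 with 5% FBS and 2 mM L-glutamine, seeded at 5,000–40,000 cells/well according to doubling time. After 24 h, time-zero plates are TCA-fixed. Five concentrations (10-fold or ½log dilutions, DMSO stocks) are applied for 48 h at 37 °C, 5% CO₂. Cells are TCA-fixed, SRB-stained and read at 515 nm. IC₅₀ is taken from [(Ti−Tz)/(C−Tz)]×100 = 50.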

K562 = test: Cytotoxicity against human K562 cells assessed as cell growth at 100 nM after 48 hrs by sulforhodamine B assay; type: functional; settings: K562, 48 h, read-out: Activity
HL-60(TB) [5] = test: Cytotoxicity against human HL-60(TB) cells assessed as cell growth at 1 uM after 48 hrs by sulforhodamine B assay; type: functional; settings: HL-60, 48 h, read-out: Activity
Summary of the method: (§3)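 Five-concentration HL-60(TB) test in RPMI 1640 with 5% FBS and 2 mM L-glutamine. Cells are plated at 5,000–40,000/well and a TCA-fixed time-zero plate is read at drug addition after 24 h. Drug is dissolved in DMSO and given as five 10-fold or ½log dilutions for 48 h at 37 °C, 5% CO2. Settled cells are fixed with TCA, stained with SRB and read at 515 nm.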

ACHN [6] = test: Cytotoxicity against human ACHN cells assessed as cell growth at 100 nM after 48 hrs by sulforhodamine B assay; type: functional; settings: read-out: Activity; summary of the method: as §1
IGROV-1 = test: Cytotoxicity against human IGROV1 cells assessed as cell growth at 0.001 uM after 48 hrs by sulforhodamine B assay; type: functional; settings: IGROV-1, 48 h, read-out: Activity
LOX IMVI = test: Cytotoxicity against human LOXIMVI cells assessed as cell growth at 10 uM after 48 hrs by sulforhodamine B assay; type: functional; settings: read-out: Activity
[7] = Growth inhibition of human Hs 578T cells after 48 hrs by sulforhodamine B assay; type: functional, cell-based; settings: for CC50: read-out: LC50 (the source's name); summary of the method: as §2
T47D = test: Growth inhibition of human T47D cells after 48 hrs by sulforhodamine B assay; type: functional, cell-based; summary of the method: as §2
DU-145 [8] = test: Cytotoxicity against human DU145 cells assessed as cell growth at 0.01 uM after 48 hrs by sulforhodamine B assay; type: functional; settings: DU-145, 48 h, read-out: Activity
U-251 [9] = test: Cytotoxicity against human U251 cells assessed as cell growth at 10 uM after 48 hrs by sulforhodamine B assay; type: functional; settings: U-251, 48 h, read-out: Activity
NCI/ADR-RES = test: Cytotoxicity against human NCI/ADR-RES cells assessed as cell growth at 100 nM after 48 hrs by sulforhodamine B assay; type: functional; settings: read-out: Activity
SN12C [10] = test: Growth inhibition of human SN12C cells after 48 hrs by sulforhodamine B assay; type: functional, cell-based; settings: for CC50: read-out: LC50 (the source's name); summary of the method: as §2
OVCAR-5 = test: Cytotoxicity against human OVCAR5 cells assessed as cell growth at 0.01 uM after 48 hrs by sulforhodamine B assay; type: functional; settings: OVCAR-5, 48 h, read-out: Activity
U-251 [11] = test: Cytotoxicity against human U251 cells assessed as cell growth at 100 nM after 48 hrs by sulforhodamine B assay; type: functional; settings: U-251, 48 h, read-out: Activity
OVCAR-3 = test: Growth inhibition of human OVCAR-3 cells after 48 hrs by sulforhodamine B assay; type: functional, cell-based; settings: OVCAR-3, 48 h; for CC50: read-out: LC50 (the source's name); summary of the method: as §2
[12] = Cytotoxicity against human Hs 578T cells assessed as cell growth at 10 uM after 48 hrs by sulforhodamine B assay; type: functional; settings: read-out: Activity
Malme-3M = test: Cytotoxicity against human MALME-3M cells assessed as cell growth at 0.001 uM after 48 hrs by sulforhodamine B assay; type: functional; settings: read-out: Activity
MDA-MB-435 [13] = test: Cytotoxicity against human MDA-MB-435 cells assessed as cell growth at 0.001 uM after 48 hrs by sulforhodamine B assay; type: functional; settings: MDA-MB-435, 48 h, read-out: Activity
SW-620 = test: Cytotoxicity against human SW620 cells assessed as cell growth at 10 uM after 48 hrs by sulforhodamine B assay; type: functional; settings: SW-620, 48 h, read-out: Activity
HL-60(TB) [14] = test: Cytotoxicity against human HL-60(TB) cells assessed as cell growth at 100 nM after 48 hrs by sulforhodamine B assay; type: functional; settings: HL-60, 48 h, read-out: Activity; summary of the method: as §3
SN12C [15] = test: Cytotoxicity against human SN12C cells assessed as cell growth at 100 nM after 48 hrs by sulforhodamine B assay; type: functional; settings: read-out: Activity
HOP-62 = test: Cytotoxicity against human HOP62 cells assessed as cell growth at 0.01 uM after 48 hrs by sulforhodamine B assay; type: functional; settings: HOP-62, 48 h, read-out: Activity

Compound `CC(=O)c1ccccc1-c1ccc(-c2ccnc(NC(=O)Nc3cc(N4CCOCC4)cc(C(F)(F)F)c3)n2)cn1` has a growth at 0.001 µM (UACC-257) of 89%, a growth at 0.01 µM (MDA-MB-435 [1]) of 95% and a growth at 0.01 µM (SK-MEL-2) of 105%. The GI50 (HL-60(TB) [2]) was greater than 100 µM, the pIC50 (HL-60(TB) [2]) was less than 4.00 and the TGI (HL-60(TB) [2]) was greater than 100 µM. For the same compound, the CC50 (HL-60(TB) [2]) was greater than 100 µM, the growth at 0.1 µM (A549) was 92% and the growth at 0.001 µM (ACHN [3]) was 97%. It also gave a growth at 0.001 µM (DU-145 [4]) of 100%, a GI50 (UO-31) greater than 5.46 µM and a pIC50 (UO-31) of less than 4.00. For the same compound, the TGI (UO-31) was greater than 100 µM, the CC50 (UO-31) was greater than 100 µM and the growth at 0.1 µM (K562) was 69%. It also gave a growth at 1 µM (HL-60(TB) [5]) of 88%, a growth at 0.1 µM (ACHN [6]) of 91% and a growth at 0.001 µM (IGROV-1) of 98%. For the same compound, the growth at 10 µM (LOX IMVI) was 93%, the GI50 [7] was greater than 100 µM and the pIC50 [7] was 5.54. For the same compound, the TGI [7] was greater than 100 µM, the CC50 [7] was greater than 100 µM and the GI50 (T47D) was greater than 100 µM. It also gave a pIC50 (T47D) of less than 4.00, an LC50 (lethal concentration, 50% net cell kill) (T47D) greater than 100 µM and a TGI (T47D) greater than 100 µM. It also gave a growth at 0.01 µM (DU-145 [8]) of 97%, a growth at 10 µM (U-251 [9]) of 39% and a growth at 0.1 µM (NCI/ADR-RES) of 75%. The GI50 (SN12C [10]) was 1.27 µM, the pIC50 (SN12C [10]) was less than 4.00 and the TGI (SN12C [10]) was greater than 100 µM. For the same compound, the CC50 (SN12C [10]) was greater than 100 µM, the growth at 0.01 µM (OVCAR-5) was 100% and the growth at 0.1 µM (U-251 [11]) was 93%. The GI50 (OVCAR-3) was 6.18 µM, the pIC50 (OVCAR-3) was less than 4.00 and the TGI (OVCAR-3) was greater than 100 µM. The CC50 (OVCAR-3) was greater than 100 µM, the growth at 10 µM [12] was 13% and the growth at 0.001 µM (Malme-3M) was 94%. The growth at 0.001 µM (MDA-MB-435 [13]) was 98%, the growth at 10 µM (SW-620) was 102% and the growth at 0.1 µM (HL-60(TB) [14]) was 73%. It also gave a growth at 0.1 µM (SN12C [15]) of 83% and a growth at 0.01 µM (HOP-62) of 100%.
With `CC(=O)Nc1cccc(-c2ccc(-c3ccnc(NC(=O)Nc4cc(C(F)(F)F)cc(C(F)(F)F)c4)n3)cn2)c1.Cl` the growth at 0.001 µM (UACC-257) was 94%, the growth at 0.01 µM (MDA-MB-435 [1]) was 97% and the growth at 0.01 µM (SK-MEL-2) was 94%. For the same compound, the GI50 (HL-60(TB) [2]) was 3.78 µM, the pIC50 (HL-60(TB) [2]) was 5.42 and the TGI (HL-60(TB) [2]) was 96.1 µM. For the same compound, the CC50 (HL-60(TB) [2]) was greater than 100 µM, the growth at 0.1 µM (A549) was 58% and the growth at 0.001 µM (ACHN [3]) was 101%. It also gave a growth at 0.001 µM (DU-145 [4]) of 112%, a GI50 (UO-31) of 5.51 µM and a pIC50 (UO-31) of 5.26. For the same compound, the TGI (UO-31) was 23.2 µM, the CC50 (UO-31) was 61.7 µM and the growth at 0.1 µM (K562) was 69%. The growth at 1 µM (HL-60(TB) [5]) was 28%, the growth at 0.1 µM (ACHN [6]) was 93% and the growth at 0.001 µM (IGROV-1) was 95%. It also gave a growth at 10 µM (LOX IMVI) of 4%, a GI50 [7] of 7.52 µM and a pIC50 [7] of 5.12. The TGI [7] was greater than 100 µM, the CC50 [7] was greater than 100 µM and the GI50 (T47D) was 0.619 µM. For the same compound, the pIC50 (T47D) was 6.21, the LC50 (lethal concentration, 50% net cell kill) (T47D) was greater than 100 µM and the TGI (T47D) was 8.43 µM. The growth at 0.01 µM (DU-145 [8]) was 95%, the growth at 10 µM (U-251 [9]) was -96% and the growth at 0.1 µM (NCI/ADR-RES) was 93%. It also gave a GI50 (SN12C [10]) of 9.29 µM, a pIC50 (SN12C [10]) of 5.03 and a TGI (SN12C [10]) of 23.8 µM. The CC50 (SN12C [10]) was 57.7 µM, the growth at 0.01 µM (OVCAR-5) was 82% and the growth at 0.1 µM (U-251 [11]) was 85%. It also gave a GI50 (OVCAR-3) of 1.85 µM, a pIC50 (OVCAR-3) of 5.73 and a TGI (OVCAR-3) of 4.23 µM. It also gave a CC50 (OVCAR-3) of 9.69 µM, a growth at 10 µM [12] of 18% and a growth at 0.001 µM (Malme-3M) of 92%. The growth at 0.001 µM (MDA-MB-435 [13]) was 97%, the growth at 10 µM (SW-620) was 41% and the growth at 0.1 µM (HL-60(TB) [14]) was 80%. It also gave a growth at 0.1 µM (SN12C [15]) of 86% and a growth at 0.01 µM (HOP-62) of 92%.
